Assay results reported in ChEMBL document CHEMBL3286351, “Antibacterial evaluation of structurally amphipathic, membrane active small cationic peptidomimetics: synthesized by incorporating 3-amino benzoic acid as peptidomimetic element” (Eur J Med Chem, 2014).
≈ marks a conversion by molar mass, not a printed value. Where a SMILES comes first, the peptide text is derived from it. [ ]: non-standard residue; d: D form. 3Abz = Nc1cccc(C(=O)O)c1; Orn = NCCC[CH](N)C(=O)O

Assays:
Bacillus subtilis = experiment: Antibacterial activity against Bacillus subtilis MTCC 2763 assessed as growth inhibition after 18 hrs by CLSI microdilution broth assay; format: functional; details: MTCC 2763, 18 h
[1] = Retention time of the compound by HPLC analysis; format: physicochemical
Outline: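 Analytical RP-HPLC on a C18 column (5 µm, 4.6 × 250 mm) at room temperature. Run a linear gradient of 0.5-60% acetonitrile containing 0.05% TFA against water containing 0.05% TFA at 0.5 mL/min.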

Staphylococcus aureus [2] = experiment: Antibacterial activity against Staphylococcus aureus MTCC 3160 assessed as growth inhibition after 18 hrs by CLSI microdilution broth assay; format: functional; details: MTCC 3160, 18 h
[3] = tested on: Staphylococcus epidermidis; experiment: Antibacterial activity against methicillin-resistant Staphylococcus epidermidis ATCC 51625 assessed as growth inhibition after 18 hrs by CLSI microdilution broth assay; format: functional; details: ATCC 51625, 18 h
Outline: (§1)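 Modified CLSI broth microdilution in Mueller-Hinton broth. Wells held 90 µL of about 2 × 10^5 CFU/mL inoculum plus 10 µL of serially diluted peptidomimetic, range 0.7-100 µg/mL. Plates were incubated overnight with agitation at 37 °C and absorbance read at 600 nm after 18 h. Controls: inoculum without compound, and uninoculated broth. Run in triplicate.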

Escherichia coli = experiment: Antibacterial activity against Escherichia coli MTCC 723 assessed as growth inhibition after 18 hrs by CLSI microdilution broth assay; format: functional; details: MTCC 723, 18 h
Pseudomonas aeruginosa = experiment: Antibacterial activity against Pseudomonas aeruginosa MTCC 2295 assessed as growth inhibition after 18 hrs by CLSI microdilution broth assay; format: functional; details: MTCC 2295, 18 h
[4] = Induction of hemolysis in human RBC assessed as hemoglobin release after 1 hr by microtiter plate reader analysis; format: cell-based, Erythrocyte; details: for HC10: erythrocyte, 1 h; for HC50 at 1 h: red blood cells
Outline: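 Freshly isolated human RBCs washed three times in PBS (35 mM phosphate, 150 mM NaCl, pH 7.2) and used as a 4% (v/v) suspension. Mixed 1:1 with twofold serial dilutions of compound, incubated 1 h at 37 °C without agitation, then centrifuged. Supernatant A540 read. PBS defined 0% and 1% Triton X-100 defined 100% lysis; HC50 and HC10 derived.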

[5] = Selectivity ratio of HC50 for hemolysis in human RBC to MIC for Staphylococcus aureus
Staphylococcus aureus [6] = experiment: Antibacterial activity against methicillin-resistant Staphylococcus aureus ATCC BAA-1720 assessed as growth inhibition after 18 hrs by CLSI microdilution broth assay; format: functional; details: ATCC BAA-1720, 18 h; outline: as §1

| SMILES | MIC (Bacillus subtilis) [µg/mL] | Retention_time [1] [min] | MIC (Staphylococcus aureus [2]) [µg/mL] | MIC [3] [µg/mL] | MIC (Escherichia coli) [µg/mL] | MIC (Pseudomonas aeruginosa) [µg/mL] | HC10 [4] [µg/mL] | HC50 at 1 h [4] [µg/mL] | Selectivity ratio [5] | MIC (Staphylococcus aureus [6]) [µg/mL] |
| --- | --- | --- | --- | --- | --- | --- | --- | --- | --- | --- |
| N=C(N)NCCCC(NC(=O)C(Cc1c[nH]c2ccccc12)NC(=O)c1cccc(NC(=O)C(CCCNC(=N)N)NC(=O)C(N)Cc2c[nH]c3ccccc23)c1)C(N)=O (stereo not given) (H-WR[3Abz]WR-NH2; configuration not given here) | 75 (≈ 91.4 µM) | 24.982 | 60 (≈ 73.1 µM) | 75 (≈ 91.4 µM) | 150 (≈ 183 µM) | 120 (≈ 146 µM) | 220 | 400 | 6.66 | 50 (≈ 60.9 µM) |
| N=C(N)NCCCC(NC(=O)C(CCCNC(=N)N)NC(=O)c1cccc(NC(=O)C(CCCNC(=N)N)NC(=O)C(Cc2c[nH]c3ccccc23)NC(=O)C(N)Cc2c[nH]c3ccccc23)c1)C(N)=O (stereo not given) (H-WWR[3Abz]RR-NH2; configuration not given here) | 70 (≈ 71.6 µM) | 27.34 | 50 (≈ 51.2 µM) | 50 (≈ 51.2 µM) | 75 (≈ 76.8 µM) | 100 (≈ 102 µM) | 200 | 380 | 7.6 | 50 (≈ 51.2 µM) |
| N=C(N)NCCCC(NC(=O)c1cccc(NC(=O)C(Cc2c[nH]c3ccccc23)NC(=O)C(N)Cc2c[nH]c3ccccc23)c1)C(N)=O (stereo not given) (H-WW[3Abz]R-NH2; configuration not given here) | 150 (≈ 226 µM) | 28.661 | 120 (≈ 181 µM) | > 200 | 150 (≈ 226 µM) | 170 (≈ 256 µM) | 100 | 240 | 2 | 200 (≈ 301 µM) |
| N=C(N)NCCCC(NC(=O)C(CCCNC(=N)N)NC(=O)c1cccc(NC(=O)C(Cc2c[nH]c3ccccc23)NC(=O)C(N)Cc2c[nH]c3ccccc23)c1)C(N)=O (stereo not given) (H-WW[3Abz]RR-NH2; configuration not given here) | 70 (≈ 85.3 µM) | 25.377 | 50 (≈ 60.9 µM) | 75 (≈ 91.4 µM) | 120 (≈ 146 µM) | 125 (≈ 152 µM) | 150 | 400 | 8 | 50 (≈ 60.9 µM) |
| NCCCC(NC(=O)C(CCCN)NC(=O)c1cccc(NC(=O)C(Cc2c[nH]c3ccccc23)NC(=O)C(CCCN)NC(=O)C(N)Cc2c[nH]c3ccccc23)c1)C(N)=O (stereo not given) (H-W[Orn]W[3Abz][Orn][Orn]-NH2; configuration not given here) | 40 (≈ 47 µM) | 24.782 | 25 (≈ 29.4 µM) | 20 (≈ 23.5 µM) | 70 (≈ 82.3 µM) | 75 (≈ 88.1 µM) | 175 | 450 | 18 | 25 (≈ 29.4 µM) |
| NCCCC(NC(=O)C(Cc1c[nH]c2ccccc12)NC(=O)c1cccc(NC(=O)C(CCCN)NC(=O)C(CCCN)NC(=O)C(N)Cc2c[nH]c3ccccc23)c1)C(N)=O (stereo not given) (H-W[Orn][Orn][3Abz]W[Orn]-NH2; configuration not given here) | 75 (≈ 88.1 µM) | 24.193 | 40 (≈ 47 µM) | 40 (≈ 47 µM) | 75 (≈ 88.1 µM) | 100 (≈ 118 µM) | 170 | 500 | 12.5 | 50 (≈ 58.8 µM) |
| NCCCC(N)C(=O)NC(Cc1c[nH]c2ccccc12)C(=O)NC(Cc1c[nH]c2ccccc12)C(=O)Nc1cccc(C(=O)NC(CCCN)C(=O)NC(CCCN)C(N)=O)c1 (stereo not given) (H-[Orn]WW[3Abz][Orn][Orn]-NH2; configuration not given here) | 100 (≈ 118 µM) | 23.979 | 50 (≈ 58.8 µM) | 50 (≈ 58.8 µM) | 100 (≈ 118 µM) | 100 (≈ 118 µM) | 150 | 440 | 8.8 | 50 (≈ 58.8 µM) |
